In article PMC9072645 (RSC Advances, 2019):

Assays:
Format in all cases: biochemical
[1] = molecular target: T1, human recombinant (hr) FAP (Homo sapiens, UniProt Q12884); assay: Inhibition of hrFAP
T1 sequence (Q12884 1-760): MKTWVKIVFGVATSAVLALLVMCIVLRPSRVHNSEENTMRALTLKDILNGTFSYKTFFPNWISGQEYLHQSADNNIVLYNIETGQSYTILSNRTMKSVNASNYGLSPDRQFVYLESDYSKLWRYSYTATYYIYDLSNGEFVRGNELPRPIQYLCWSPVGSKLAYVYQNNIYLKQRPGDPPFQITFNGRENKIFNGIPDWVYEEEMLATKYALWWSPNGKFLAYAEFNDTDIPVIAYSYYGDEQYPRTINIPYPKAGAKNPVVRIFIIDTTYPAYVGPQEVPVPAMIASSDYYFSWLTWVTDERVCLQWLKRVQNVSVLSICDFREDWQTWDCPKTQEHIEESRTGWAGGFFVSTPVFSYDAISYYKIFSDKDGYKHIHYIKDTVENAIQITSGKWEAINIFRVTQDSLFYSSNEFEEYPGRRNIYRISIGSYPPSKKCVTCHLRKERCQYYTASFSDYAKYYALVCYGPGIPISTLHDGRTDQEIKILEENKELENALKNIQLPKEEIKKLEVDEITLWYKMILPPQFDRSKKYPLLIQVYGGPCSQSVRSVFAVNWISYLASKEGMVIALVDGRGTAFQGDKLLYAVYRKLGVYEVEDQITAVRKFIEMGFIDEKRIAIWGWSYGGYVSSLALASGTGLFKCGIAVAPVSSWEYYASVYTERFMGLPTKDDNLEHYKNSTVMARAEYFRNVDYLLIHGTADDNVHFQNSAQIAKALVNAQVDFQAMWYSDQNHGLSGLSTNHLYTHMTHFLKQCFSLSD
Method in brief: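 Recombinant human FAP, 0.01 μg per well, in 50 mM Tris, 1 M NaCl, 1 mg mL−1 BSA, pH 7.5. Preincubated 30 min at 37 °C with test compound at 5, 10, 20, 50 and 100 nM. Then 50 μM Z-Gly-Pro-AMC was added and the fluorescence increase followed for 60 min at 37 °C (λex/λem 360/460 nm). Triplicate wells, experiment repeated twice. IC50 determined graphically; Ki calculated.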

hrDPP IV = hrDPP IV (Homo sapiens, UniProt P27487); assay: Inhibition of hrDPP IV
Method in brief: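 Recombinant human DPP IV, 0.01 μg per well, in 25 mM Tris, 1 mg mL−1 BSA, pH 8.0. Enzyme preincubated 30 min at 37 °C with test compound […]. Residual activity was read with 50 μM H-Gly-Pro-AMC as fluorescence increase over 60 min at 37 °C, 360/460 nm. Triplicate wells, repeated twice. IC50 determined graphically.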

hrPREP = molecular target: T2, hrPREP (Homo sapiens, UniProt P48147); assay: Inhibition of hrPREP
T2 sequence (P48147 1-710): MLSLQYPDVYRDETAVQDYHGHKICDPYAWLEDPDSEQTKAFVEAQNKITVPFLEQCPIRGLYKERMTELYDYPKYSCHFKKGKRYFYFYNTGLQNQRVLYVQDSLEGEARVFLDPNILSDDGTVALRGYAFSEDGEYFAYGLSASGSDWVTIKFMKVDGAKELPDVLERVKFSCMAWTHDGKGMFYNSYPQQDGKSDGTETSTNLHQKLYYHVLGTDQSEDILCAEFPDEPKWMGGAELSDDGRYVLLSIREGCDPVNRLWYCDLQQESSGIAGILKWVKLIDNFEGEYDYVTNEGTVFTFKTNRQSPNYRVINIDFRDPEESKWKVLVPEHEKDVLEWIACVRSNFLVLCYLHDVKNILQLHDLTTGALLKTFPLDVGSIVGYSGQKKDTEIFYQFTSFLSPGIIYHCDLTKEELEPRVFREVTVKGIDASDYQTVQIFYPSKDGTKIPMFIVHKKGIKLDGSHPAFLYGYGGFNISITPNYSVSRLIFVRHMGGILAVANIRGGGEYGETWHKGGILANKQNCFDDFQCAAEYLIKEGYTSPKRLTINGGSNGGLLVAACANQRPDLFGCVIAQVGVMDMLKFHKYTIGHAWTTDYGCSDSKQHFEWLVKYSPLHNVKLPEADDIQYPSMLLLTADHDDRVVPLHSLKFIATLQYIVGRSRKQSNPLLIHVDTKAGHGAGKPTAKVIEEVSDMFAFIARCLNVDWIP

Chain of hrDPP IV (P27487 whole entry): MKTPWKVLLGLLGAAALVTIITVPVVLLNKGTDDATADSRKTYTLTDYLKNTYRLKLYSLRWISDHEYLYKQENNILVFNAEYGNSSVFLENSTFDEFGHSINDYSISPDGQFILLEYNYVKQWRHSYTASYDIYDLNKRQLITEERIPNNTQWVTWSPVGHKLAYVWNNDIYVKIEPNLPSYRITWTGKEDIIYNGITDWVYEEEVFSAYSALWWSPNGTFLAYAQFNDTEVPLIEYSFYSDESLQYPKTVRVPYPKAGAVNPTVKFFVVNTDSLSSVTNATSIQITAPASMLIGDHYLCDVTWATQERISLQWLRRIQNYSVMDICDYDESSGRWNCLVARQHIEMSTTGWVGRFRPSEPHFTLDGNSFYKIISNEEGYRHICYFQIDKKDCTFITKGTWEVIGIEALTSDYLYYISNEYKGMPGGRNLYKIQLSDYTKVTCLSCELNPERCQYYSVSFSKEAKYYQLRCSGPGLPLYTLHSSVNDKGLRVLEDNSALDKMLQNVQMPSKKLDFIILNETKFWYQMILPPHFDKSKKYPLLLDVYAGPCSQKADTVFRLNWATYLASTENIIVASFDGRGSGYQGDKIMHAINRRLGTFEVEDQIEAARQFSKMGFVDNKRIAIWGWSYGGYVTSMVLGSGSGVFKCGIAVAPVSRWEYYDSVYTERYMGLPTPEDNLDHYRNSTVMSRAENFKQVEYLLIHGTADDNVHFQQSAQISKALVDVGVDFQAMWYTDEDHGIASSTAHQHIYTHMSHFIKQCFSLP

Compound N#C[C@@H]1CCCN1C(=O)CNC(=O)c1ccnc2ccc(Br)cc12 [compound 5, (S)-6-bromo-N-(2-(2-cyanopyrrolidin-1-yl)-2-oxoethyl)quinoline-4-carboxamide] has an IC50 [1] of 30 ± 5 nM, a Ki [1] of 12 ± 1.8 nM and an IC50 (hrDPP IV) greater than 100000 nM. For the same compound, the “selectivity index SI FAP/DPP IV” value (hrDPP IV; FAP with respect to DPP IV) was “higher than 3300”, the IC50 (hrPREP) was greater than 100000 nM and the “selectivity index SI FAP/PREP” value (hrPREP; FAP with respect to PREP) was “higher than 3300”.
